This passage reports inhibition and Activity results from ChEMBL document CHEMBL4373718, “Germacrane Sesquiterpenoids as a New Type of Anticardiac Fibrosis Agent Targeting Transforming Growth Factor β Type I Receptor” (J Med Chem, 2019).

Activity calls are given as the source filed them. No cut-off for these calls is given here.

The target in experiment [1] is T1, TGF-beta receptor type-1 (Rattus norvegicus) (UniProt P80204).
T1 sequence (whole entry): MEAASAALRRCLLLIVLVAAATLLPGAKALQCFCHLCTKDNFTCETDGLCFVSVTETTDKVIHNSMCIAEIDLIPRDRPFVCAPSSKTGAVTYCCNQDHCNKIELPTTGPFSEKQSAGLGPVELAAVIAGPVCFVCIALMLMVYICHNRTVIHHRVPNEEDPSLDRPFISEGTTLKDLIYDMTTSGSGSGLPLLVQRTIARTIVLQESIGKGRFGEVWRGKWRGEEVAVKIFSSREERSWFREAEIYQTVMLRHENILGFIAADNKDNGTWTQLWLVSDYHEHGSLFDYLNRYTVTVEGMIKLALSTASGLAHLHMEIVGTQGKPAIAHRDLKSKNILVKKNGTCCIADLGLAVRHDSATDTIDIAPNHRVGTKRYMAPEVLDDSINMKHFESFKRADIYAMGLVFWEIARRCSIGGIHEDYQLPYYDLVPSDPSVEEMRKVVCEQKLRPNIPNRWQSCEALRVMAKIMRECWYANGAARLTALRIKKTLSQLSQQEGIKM
As to the kind of experiment: Inhibition of TGFbeta1 receptor in TGFbeta1-stimulated Sprague-Dawley rat cardiac fibroblasts assessed as reduction in collagen 1 expression at 20 uM measured after 12 hrs by Western blot analysis. In outline: (§1)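 Primary adult male SD rat cardiac fibroblasts were used at passages 2–4, seeded at 3×10^5 per well. Cells were co-treated with compound and 10 ng/mL TGFβ1 for 12 h. Lysates (30 µg protein) were run on 10% SDS-PAGE, Western blotted for FN, α-SMA, collagen I and III, normalised to GAPDH and quantified by densitometry; N = 3 independent experiments.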

Experiment [2] has as its system Rattus norvegicus. As to the kind of experiment: Antifibrotic activity in abdominal aortic constriction Sprague-Dawley rat model of cardiac fibrosis assessed as systolic left ventricular posterior wall thickness at 10 mg/kg, ip administered once daily for 4 weeks measured post-last dose by echocardiography (reference value: 3.62 +/- 0.26 mm). Type of experiment: functional.

Experiment [3] deals with Rattus norvegicus. The experiment is described as follows: Antifibrotic activity in abdominal aortic constriction Sprague-Dawley rat model of cardiac fibrosis assessed as decrease in heart fibronectin level at 10 mg/kg, ip administered once daily for 4 weeks measured post-last dose by immunohistochemical analysis. Type of experiment: functional, organism-based. In a few lines:
(§2)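 Male SD rats (200–250 g, n = 8/group) had the suprarenal abdominal aorta tied with 4-0 silk around a 21-G probe, which was then removed; sham rats had surgery without constriction. Dosing was ip daily for 4 weeks in saline with 0.5% DMSO and 5% Kolliphor HS 15. Ventricle slices were formalin-fixed, paraffin-embedded and cut into 4 µm sections. FN and α-SMA were read by immunohistochemistry and collagen by Masson's trichrome.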

In experiment [4] the test system is Rattus norvegicus. The experiment is described as follows: Antifibrotic activity in abdominal aortic constriction Sprague-Dawley rat model of cardiac fibrosis assessed as fractional shortening at 10 mg/kg, ip administered once daily for 4 weeks measured post-last dose by echocardiography (reference value: 48.17 +/- 4.69%). Type of experiment: functional.
The target in experiment [5] is T1, TGF-beta receptor type-1 (Rattus norvegicus). As to the kind of experiment: Inhibition of TGFbeta1 receptor in TGFbeta1-stimulated Sprague-Dawley rat cardiac fibroblasts assessed as reduction in fibronectin expression at 20 uM measured after 12 hrs by Western blot analysis. In outline: as §1
For experiment [6], the system named is Rattus norvegicus. The experiment is described as follows: Antifibrotic activity in abdominal aortic constriction Sprague-Dawley rat model of cardiac fibrosis assessed as diastolic left ventricular anterior wall thickness at 10 mg/kg, ip administered once daily for 4 weeks measured post-last dose by echocardiography (reference value: 2.48 +/- 0.42 mm). The class given is functional.

Experiment [7] addresses T1, TGF-beta receptor type-1 (Rattus norvegicus). The experiment is described as follows: Inhibition of TGFbeta1 receptor in TGFbeta1-stimulated Sprague-Dawley rat cardiac fibroblasts assessed as reduction in alpha-SMA expression at 20 uM measured after 12 hrs by Western blot analysis. In outline:
as §1

Experiment [8] has as its system Rattus norvegicus. The experiment is described as follows: Antifibrotic activity in abdominal aortic constriction Sprague-Dawley rat model of cardiac fibrosis assessed as ejection fraction at 10 mg/kg, ip administered once daily for 4 weeks measured post-last dose by echocardiography (reference value: 79.59 +/- 3.13%). Type of experiment: functional.
The test system of experiment [9] is Rattus norvegicus. The experiment is described as follows: Antifibrotic activity in abdominal aortic constriction Sprague-Dawley rat model of cardiac fibrosis assessed as diastolic left ventricular posterior wall thickness at 10 mg/kg, ip administered once daily for 4 weeks measured post-last dose by echocardiography (reference value: 2.33 +/- 0.31 mm). Type of experiment: functional.

The target of experiment [10] is T1, TGF-beta receptor type-1 (Rattus norvegicus). As to the kind of experiment: Inhibition of TGFbeta1 receptor in TGFbeta1-stimulated Sprague-Dawley rat cardiac fibroblasts assessed as reduction in collagen 3 expression at 20 uM measured after 12 hrs by Western blot analysis. In outline: as §1
For orientation: Immunoblotting shows a protein as a band on a membrane.

The test system of experiment [11] is Rattus norvegicus. As to the kind of experiment: Antifibrotic activity in abdominal aortic constriction Sprague-Dawley rat model of cardiac fibrosis assessed as decrease in heart alpha-SMA level at 10 mg/kg, ip administered once daily for 4 weeks measured post-last dose by immunohistochemical analysis. The class given is functional, organism-based. In a few lines:
as §2

For experiment [12], the system named is Rattus norvegicus. The experiment is described as follows: Antifibrotic activity in abdominal aortic constriction Sprague-Dawley rat model of cardiac fibrosis assessed as diastolic left ventricular internal diameter at 10 mg/kg, ip administered once daily for 4 weeks measured post-last dose by echocardiography (reference value: 7.60 +/- 0.63 mm). The class given is functional.

Experiment [13] has as its system Rattus norvegicus. As to the kind of experiment: Antifibrotic activity in abdominal aortic constriction Sprague-Dawley rat model of cardiac fibrosis assessed as systolic left ventricular anterior wall thickness at 10 mg/kg, ip administered once daily for 4 weeks measured post-last dose by echocardiography (reference value: 3.92 +/- 0.42 mm). Type of experiment: functional.

The subject of experiment [14] is Rattus norvegicus. As to the kind of experiment: Antifibrotic activity in abdominal aortic constriction Sprague-Dawley rat model of cardiac fibrosis assessed as decrease in heart collagen level at 10 mg/kg, ip administered once daily for 4 weeks measured post-last dose by Masson's trichrome staining-based histological analysis. The class given is functional, organism-based. In outline:
as §2

The test system of experiment [15] is Rattus norvegicus. As to the kind of experiment: Antifibrotic activity in abdominal aortic constriction Sprague-Dawley rat model of cardiac fibrosis assessed as systolic left ventricular internal diameter at 10 mg/kg, ip administered once daily for 4 weeks measured post-last dose by echocardiography (reference value: 3.99 +/- 0.41 mm). Type of experiment: functional.

Take `COC(=O)C1=C(C)NC(C)=C(C(=O)OC)C1c1ccccc1[N+](=O)[O-]` [NIFEDIPINE]: the inhibition result in experiment [1], in experiment [5], in experiment [7] and in experiment [10] was “Active” throughout. The Activity in experiment [2] stood at 3.19 mm; in experiment [4], 42.79%; in [6] it was 2.02 mm; in experiment [8] it was 72.6%; in experiment [9], 1.97 mm; in [12], 8.32 mm. The Activity in experiment [13] turned out to be 3.23 mm; in [15] it was 4.69 mm. The outcome in experiment [3], in experiment [11] and in [14] was Active.
